Measured values: ChEMBL document CHEMBL1122504, “Heterocyclic Quinones. 4. A new highly cytotoxic drug: 6,7-bis(1-aziridinyl)-5,8-quinazolinedione” (1983)

Key:
Format in all cases: functional, Mus musculus
B16 = assay: Median survival time of […] melanocarcinoma cell line after a dose of 2.5 mg/kg administered intraperitoneally on Q01Dx01 treatment schedule; conditions: route intraperitoneal
How it was run: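 B16 melanocarcinoma: C57Bl/6 mice implanted sc with cell suspension on day 0; single ip dose in 0.15 M NaCl saline given on day 1. Median survival time was recorded in days, with toxicity taken as survivors on day 5. T/C% = treated MST/control MST × 100; >125% is considered significant.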

P388 [1] = assay: Number of survivors of P388 lymphocytic leukemia cell line on day 5/ number of treated mice at a dose of 3 ip injection of 10 mg/kg on Q04Dx03 treatment schedule; 10/10; conditions: route intraperitoneal
P388 [2] = assay: Median survival time of P388 lymphocytic leukemia cell line after a dose of 5 mg/kg administered intravenously on Q01Dx01 treatment schedule; conditions: route intravenous
How it was run: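 P388 leukaemia: DBA/2 mice inoculated with 10^6 cells on day 0; treatment began day 1 at the stated route and schedule. Drug was dissolved in 0.15 M NaCl saline. The read-out was median survival time (MST, days), with toxicity taken as survivors on day 5. T/C% = treated MST/control MST × 100; ≥125% is considered significant.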

Structure (SMILES): O=C1C(N2CC2)=C(N2CC2)C(=O)c2ncncc21
- MST (B16): 15.7 days
- Toxicity Survivors (P388 [1]): 10
- MST (P388 [2]): 10.4 days
